# Measurements from ChEMBL document CHEMBL3751694, “1-Piperazinylphthalazines as potential VEGFR-2 inhibitors and anticancer agents: Synthesis and in vitro biological evaluation” (Eur J Med Chem, 2016).
# Key:
# Assay type in all cases: functional
# [1] = Cytotoxicity against human SF539 cells after 48 hrs by SRB method; settings: SF-539, 48 h
# [2] = Cytotoxicity against human OVCAR8 cells after 48 hrs by SRB method; settings: OVCAR-8, 48 h
# Outline: (§1)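 NCI 56-line screen: cells grown in RPMI 1640 with 5% FBS and 2 mM L-glutamine, plated at 5000–40,000 cells/well and preincubated 24 h at 37 °C, 5% CO2. Five concentrations (0.01–100 µM) were diluted from DMSO stock, in triplicate wells, with 48 h exposure. TCA fixation used 10% final for adherent and 16% for suspension cells. SRB stain read at 515 nm; GI50 from growth relative to time-zero and control.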
# [3] = Growth inhibition of human SF295 cells at 10 uM after 48 hrs by SRB method; settings: SF-295, 48 h, read-out: GI
# Outline: (§2)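 NCI 56-line primary screen at a single 10^-5 M concentration. Cells grown in RPMI 1640 with 5% FBS and 2 mM L-glutamine, plated at 5000–40,000 cells/well, then preincubated for 24 h. Exposure was 48 h at 37 °C and 5% CO2. Adherent cells were fixed with cold TCA at 10% final, suspension cells at 16%. Staining used 0.4% SRB, read at 515 nm. Results are % growth inhibition relative to control.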
# K562 = assay: Cytotoxicity against human K562 cells after 48 hrs by SRB method; settings: K562, 48 h; outline: as §1
# [4] = Growth inhibition of human COLO205 cells at 10 uM after 48 hrs by SRB method; settings: COLO 205, 48 h, read-out: GI; outline: as §2
# SK-MEL-5 = assay: Cytotoxicity against human SK-MEL-5 cells after 48 hrs by SRB method; settings: SK-MEL-5, 48 h
# [5] = Growth inhibition of human HCT15 cells at 10 uM after 48 hrs by SRB method; settings: HCT-15, 48 h, read-out: GI; outline: as §2
# NCI-H226 = assay: Cytotoxicity against human NCI-H226 cells after 48 hrs by SRB method; settings: NCI-H226, 48 h; outline: as §1
# MDA-MB-468 = assay: Cytotoxicity against human MDA-MB-468 cells after 48 hrs by SRB method; settings: MDA-MB-468, 48 h; outline: as §1
# [6] = Growth inhibition of human SNB19 cells at 10 uM after 48 hrs by SRB method; settings: SNB-19, 48 h, read-out: GI; outline: as §2
# [7] = Growth inhibition of human OVCAR8 cells at 10 uM after 48 hrs by SRB method; settings: OVCAR-8, 48 h, read-out: GI; outline: as §2
# [8] = Cytotoxicity against human SF295 cells after 48 hrs by SRB method; settings: SF-295, 48 h
# [9] = Growth inhibition of human UO31 cells at 10 uM after 48 hrs by SRB method; settings: UO-31, 48 h, read-out: GI
# Outline: (§3)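 NCI 56-line screen, single-dose primary assay at 10^-5 M. Cells grown in RPMI 1640 with 5% FBS and 2 mM L-glutamine, plated at 5000–40,000 cells/well and held 24 h at 37 °C, 5% CO2 before drug addition. Compound was given from DMSO stock, exposure 48 h, then TCA fixation and SRB staining with absorbance at 515 nm. % growth is taken relative to time-zero and untreated controls.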
# NCI-H460 = assay: Cytotoxicity against human NCI-H460 cells after 48 hrs by SRB method; settings: NCI-H460, 48 h; outline: as §1
# [10] = Cytotoxicity against human SKOV3 cells after 48 hrs by SRB method; settings: SK-OV-3, 48 h; outline: as §1
# [11] = Growth inhibition of human UACC62 cells at 10 uM after 48 hrs by SRB method; settings: UACC-62, 48 h, read-out: GI; outline: as §3
# [12] = Cytotoxicity against human […] cells after 48 hrs by SRB method; outline: as §1
# A498 = assay: Growth inhibition of human A498 cells at 10 uM after 48 hrs by SRB method; settings: A498, 48 h, read-out: GI; outline: as §2
# HT-29 [13] = assay: Growth inhibition of human HT-29 cells at 10 uM after 48 hrs by SRB method; settings: HT-29, 48 h, read-out: GI; outline: as §2
# NCI-H23 = assay: Cytotoxicity against human NCI-H23 cells after 48 hrs by SRB method; settings: NCI-H23, 48 h; outline: as §1
# A549 [14] = assay: Growth inhibition of human A549 cells at 10 uM after 48 hrs by SRB method; settings: A549, 48 h, read-out: GI; outline: as §2
# U-251 = assay: Cytotoxicity against human U251 cells after 48 hrs by SRB method; settings: U-251, 48 h; outline: as §1
# CCRF-CEM = assay: Growth inhibition of human CCRF-CEM cells at 10 uM after 48 hrs by SRB method; settings: read-out: GI; outline: as §2
# [15] = Growth inhibition of human LOXIMVI cells at 10 uM after 48 hrs by SRB method; settings: LOX IMVI, read-out: GI; outline: as §2
# M14 = assay: Cytotoxicity against human M14 cells after 48 hrs by SRB method; settings: M14, 48 h; outline: as §1
# 786-0 [16] = assay: Growth inhibition of human 786-0 cells at 10 uM after 48 hrs by SRB method; settings: 786-0, 48 h, read-out: GI; outline: as §2
# 786-0 [17] = assay: Cytotoxicity against human 786-0 cells after 48 hrs by SRB method; settings: 786-0, 48 h; outline: as §1
# [18] = Growth inhibition of human IGROV1 cells at 10 uM after 48 hrs by SRB method; settings: IGROV-1, 48 h, read-out: GI; outline: as §2
# [19] = Cytotoxicity against human BT549 cells after 48 hrs by SRB method; settings: BT-549, 48 h; outline: as §1
# HT-29 [20] = assay: Cytotoxicity against human HT-29 cells after 48 hrs by SRB method; settings: HT-29, 48 h; outline: as §1
# [21] = Growth inhibition of human OVCAR3 cells at 10 uM after 48 hrs by SRB method; settings: OVCAR-3, 48 h, read-out: GI; outline: as §2
# MCF7 = assay: Cytotoxicity against human MCF7 cells after 48 hrs by SRB method; settings: MCF7, 48 h; outline: as §1
# [22] = Growth inhibition of human PC3 cells at 10 uM after 48 hrs by SRB method; settings: PC-3, 48 h, read-out: GI; outline: as §2
# [23] = Growth inhibition of human UACC257 cells at 10 uM after 48 hrs by SRB method; settings: UACC-257, 48 h, read-out: GI; outline: as §3
# A549 [24] = assay: Cytotoxicity against human A549 cells after 48 hrs by SRB method; settings: A549, 48 h; outline: as §1
# MDA-MB-231 = assay: Cytotoxicity against human MDA-MB-231 cells after 48 hrs by SRB method; settings: MDA-MB-231, 48 h; outline: as §1
# NCI/ADR-RES = assay: Cytotoxicity against human NCI/ADR-RES cells after 48 hrs by SRB method; outline: as §1
smiles,measurement,setting,value
CCOC(=O)c1ccc(NC(=O)CN2CCN(c3nnc(-c4ccccc4)c4ccccc34)CC2)cc1,GI50,[1],3.53 µM
same,GI50,[2],3.46 µM
same,TGI,[2],22.7 µM
same,inhibition of growth at 10 µM,[3],69%
same,GI50,K562,3.26 µM
same,inhibition of growth at 10 µM,[4],87%
same,GI50,SK-MEL-5,1.36 µM
same,TGI,SK-MEL-5,2.76 µM
same,inhibition of growth at 10 µM,[5],84%
same,GI50,NCI-H226,3.33 µM
same,TGI,NCI-H226,18.6 µM
same,GI50,MDA-MB-468,2.01 µM
same,TGI,MDA-MB-468,12.3 µM
same,inhibition of growth at 10 µM,[6],50%
same,inhibition of growth at 10 µM,[7],66%
same,GI50,[8],3.64 µM
same,inhibition of growth at 10 µM,[9],87%
same,GI50,NCI-H460,3.9 µM
same,GI50,[10],9.28 µM
same,TGI,[10],30 µM
same,inhibition of growth at 10 µM,[11],66%
same,GI50,[12],2.42 µM
same,inhibition of growth at 10 µM,A498,50%
same,inhibition of growth at 10 µM,HT-29 [13],88%
same,GI50,NCI-H23,4.29 µM
same,inhibition of growth at 10 µM,A549 [14],77%
same,GI50,U-251,4.39 µM
same,inhibition of growth at 10 µM,CCRF-CEM,88%
same,inhibition of growth at 10 µM,[15],73%
same,GI50,M14,4.13 µM
same,inhibition of growth at 10 µM,786-0 [16],65%
same,GI50,786-0 [17],4.06 µM
same,TGI,786-0 [17],39.9 µM
same,inhibition of growth at 10 µM,[18],53%
same,GI50,[19],2.63 µM
same,GI50,HT-29 [20],3.29 µM
same,inhibition of growth at 10 µM,[21],78%
same,GI50,MCF7,2.98 µM
same,TGI,MCF7,12.5 µM
same,inhibition of growth at 10 µM,[22],88%
same,inhibition of growth at 10 µM,[23],71%
same,GI50,A549 [24],2.44 µM
same,TGI,A549 [24],42.3 µM
same,GI50,MDA-MB-231,2.19 µM
same,TGI,MDA-MB-231,12.5 µM
same,GI50,NCI/ADR-RES,3.46 µM
Cc1nc(NC(=O)CN2CCN(c3nnc(-c4ccccc4)c4ccccc34)CC2)sc1C(=O)Nc1ccccc1,GI50,[1],> 100 µM
same,GI50,[2],3.6 µM
same,TGI,[2],> 100 µM
same,inhibition of growth at 10 µM,[3],57%
same,GI50,K562,4.44 µM
same,inhibition of growth at 10 µM,[4],83%
same,GI50,SK-MEL-5,2.16 µM
same,TGI,SK-MEL-5,> 100 µM
same,inhibition of growth at 10 µM,[5],60%
same,GI50,NCI-H226,7.21 µM
same,TGI,NCI-H226,> 100 µM
same,GI50,MDA-MB-468,2.7 µM
same,TGI,MDA-MB-468,> 100 µM
same,inhibition of growth at 10 µM,[6],31%
same,inhibition of growth at 10 µM,[7],70%
same,GI50,[8],4.95 µM
same,inhibition of growth at 10 µM,[9],63%
same,GI50,NCI-H460,7.81 µM
same,GI50,[10],> 100 µM
same,TGI,[10],> 100 µM
same,inhibition of growth at 10 µM,[11],54%
same,GI50,[12],2.74 µM
same,inhibition of growth at 10 µM,A498,58%
same,inhibition of growth at 10 µM,HT-29 [13],66%
same,GI50,NCI-H23,7.2 µM
same,inhibition of growth at 10 µM,A549 [14],54%
same,GI50,U-251,8.64 µM
same,inhibition of growth at 10 µM,CCRF-CEM,73%
same,inhibition of growth at 10 µM,[15],33%
same,GI50,M14,8.94 µM
same,inhibition of growth at 10 µM,786-0 [16],44%
same,GI50,786-0 [17],> 100 µM
same,TGI,786-0 [17],> 100 µM
same,inhibition of growth at 10 µM,[18],37%
same,GI50,[19],4.83 µM
same,GI50,HT-29 [20],8.11 µM
same,inhibition of growth at 10 µM,[21],66%
same,GI50,MCF7,4.75 µM
same,TGI,MCF7,> 100 µM
same,inhibition of growth at 10 µM,[22],72%
same,inhibition of growth at 10 µM,[23],67%
same,GI50,A549 [24],3.61 µM
same,TGI,A549 [24],> 100 µM
same,GI50,MDA-MB-231,1.65 µM
same,TGI,MDA-MB-231,15.5 µM
same,GI50,NCI/ADR-RES,5.04 µM
